According to paper PMC6198128 (Redox Biology, 2018):

How the values were obtained:
[1] = system: HL-60 (human promyelocytic leukemia); test: Alamar blue cytotoxicity assay, HL-60; format: cell-based
[2] = system: K-562 (human chronic myelogenous leukemia); test: Alamar blue cytotoxicity assay, K-562; format: cell-based
[3] = system: HCT116 (human colon carcinoma); test: Alamar blue cytotoxicity assay, HCT116; format: cell-based
[4] = system: MCF-7 (human breast carcinoma); test: Alamar blue cytotoxicity assay, MCF-7; format: cell-based
[5] = system: HepG2 (human hepatocellular carcinoma); test: Alamar blue cytotoxicity assay, HepG2; format: cell-based
[6] = system: HSC-3 (human oral squamous cell carcinoma); test: Alamar blue cytotoxicity assay, HSC-3; format: cell-based
[7] = system: SCC-9 (human oral squamous cell carcinoma); test: Alamar blue cytotoxicity assay, SCC-9; format: cell-based
B16-F10 (mouse melanoma) = test: Alamar blue cytotoxicity assay, B16-F10; format: cell-based
[8] = system: PBMC (human peripheral blood mononuclear cells); test: Alamar blue cytotoxicity assay, PBMC; format: cell-based; details: read-out: IC50 in µM; PBMC non-cancer cells, alamar blue, 72 h
HL-60 cells [9] = format: cell-based, human; details: HL-60, 24 and 48 h, p < 0.05; DOX 2 µM, OXA 2.5 µM
HL-60 cells [10] = test: Internucleosomal DNA fragmentation and cell cycle distribution; format: cell-based, human
Outline: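 After 24 or 48 h treatment, HL-60 cells were permeabilized and stained with propidium iodide, and DNA content was measured by flow cytometry. 10^4 events were recorded per sample with debris excluded. Sub-G0/G1 was taken as internucleosomal DNA fragmentation, alongside G0/G1, S and G2/M fractions. Doxorubicin and oxaliplatin were positive controls; ANOVA with Student–Newman–Keuls test.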

HL-60 cells [11] = test: Mitochondrial transmembrane potential; format: cell-based, human; details: HL-60, rhodamine 123, 24 h, p < 0.05; DOX 2 µM, OXA 2.5 µM
Outline: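 HL-60 cells were grown in RPMI-1640 with 10% FBS, 2 mM L-glutamine and 50 µg/mL gentamycin at 37 °C, 5% CO2. After treatment, cells were loaded with rhodamine 123 (5 µg/mL) for 15 min at 37 °C in the dark and washed in saline.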

ROS in HL-60 cells = test: Intracellular reactive oxygen species levels; format: cell-based, human; details: HL-60, DCFH-DA, 1 h
Outline: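 Intracellular ROS in HL-60 cells was measured with 2′,7′-dichlorofluorescin diacetate after 1 and 3 h exposure to test compound. Fluorescence was read by flow cytometry, recording 10^4 events per sample with cellular debris omitted. Vehicle served as negative control; results are mean ± S.E.M., compared by ANOVA and Student–Newman–Keuls test.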

calf thymus DNA (ctDNA) = test: DNA intercalation assay; format: binding; details: cell-free, 15 µg/mL ctDNA, 1.5 µM ethidium bromide; complex 5, 10 and 20 µM; doxorubicin 10 µM
Outline: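 Ethidium bromide displacement from calf thymus DNA in saline: 15 µg/mL ctDNA, 1.5 µM ethidium bromide, test compound at 5, 10 and 20 µM. Vehicle (0.1% DMSO) was the negative control and doxorubicin (10 µM) the positive control. Fluorescence was read at excitation 320 nm and emission 600 nm. Lower fluorescence was taken as intercalation.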

[12] = Time-dependent 31P{1H} NMR stability in DMSO solution; format: physicochemical
HL-60 cells [13] = test: Morphological analysis; format: cell-based, human; details: 24 and 48 h, DOX 2 µM, OXA 2.5 µM
Outline: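 HL-60 cells were treated for 24 and 48 h, then stained with May-Grunwald-Giemsa and examined by light microscopy. In parallel, forward and side light scatter were quantified by flow cytometry, recording 10^4 events per sample with debris excluded. Vehicle was the negative control, with doxorubicin and oxaliplatin as positive controls.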

[14] = HL-60, 1 µM, 24 h of incubation
[15] = HL-60, 1 µM, 48 h of incubation
[16] = HL-60, 2 µM, 24 h of incubation
[17] = HL-60, 2 µM, 48 h of incubation
[18] = HL-60, 4 µM, 24 h of incubation
[19] = HL-60, 4 µM, 48 h of incubation

## cis-[PtCl(PIP-OH)(PPh3)2]PF6 [CPP]
[1]; HL-60, ratio of IC50
  more potent than PIP-OH: 4.5 fold
  more potent than piplartine: 7.4 fold
[1]; read-out: IC50 in µM, HL-60, alamar blue, 72 h
  IC50: 1.9 µM
[2]; K-562, ratio of IC50
  more potent than PIP-OH: 21.1 fold
  more potent than piplartine: 16.9 fold
[2]; read-out: IC50 in µM, K-562, alamar blue, 72 h
  IC50: 1.1 µM
[3]; HCT116, ratio of IC50
  more potent than PIP-OH: 2.4 fold
  more potent than piplartine: 1.1 fold
[3]; read-out: IC50 in µM, HCT116, alamar blue, 72 h
  IC50: 4.8 µM
[4]; MCF-7, ratio of IC50
  more potent than PIP-OH: 3.6 fold
  more potent than piplartine: 1.5 fold
[4]; read-out: IC50 in µM, MCF-7, alamar blue, 72 h
  IC50: 6.8 µM
[5]; HepG2, ratio of IC50
  more potent than piplartine: 1.4 fold
[5]; read-out: IC50 in µM, HepG2, alamar blue, 72 h
  IC50: 4.4 µM
[6]; HSC-3, ratio of IC50
  more potent than PIP-OH: 1.7 fold
  more potent than piplartine: 14.1 fold
[6]; read-out: IC50 in µM, HSC-3, alamar blue, 72 h
  IC50: 1 µM
[7]; SCC-9, ratio of IC50
  more potent than PIP-OH: 3.8 fold
  more potent than piplartine: 2.7 fold
[7]; read-out: IC50 in µM, SCC-9, alamar blue, 72 h
  IC50: 6.2 µM
B16-F10 (mouse melanoma); B16-F10, ratio of IC50
  more potent than PIP-OH: 56.9 fold
  more potent than piplartine: 9.6 fold
B16-F10 (mouse melanoma); read-out: IC50 in µM, B16-F10, alamar blue, 72 h
  IC50: 1.1 µM
[8]
  IC50: 10.3 µM
HL-60 cells [9]
  apoptotic cells (annexin V-FITC/PI): increasing in apoptotic cells with more pronounced effect after 48 h
HL-60 cells [10]; [14]
  DNA content (%) G0/G1: 32.0 ± 5.4 %
  DNA content (%) G2/M: 13.2 ± 2.9%
  DNA content (%) S: 10.5 ± 1.8%
  DNA content (%) Sub-G0/G1: 25.0 ± 1.6 %
HL-60 cells [10]; [15]
  DNA content (%) G0/G1: 49.7 ± 2.2%
  DNA content (%) G2/M: 14.5 ± 0.9%
  DNA content (%) S: 12.3 ± 1.6%
  DNA content (%) Sub-G0/G1: 19.8 ± 1.4 %
HL-60 cells [10]; [16]
  DNA content (%) G0/G1: 34.3 ± 2.9 %
  DNA content (%) G2/M: 15.0 ± 2.5%
  DNA content (%) S: 10.3 ± 1.1%
  DNA content (%) Sub-G0/G1: 29.2 ± 0.9 %
HL-60 cells [10]; [17]
  DNA content (%) G0/G1: 48.5 ± 3.1%
  DNA content (%) G2/M: 14.1 ± 1.5%
  DNA content (%) S: 14.3 ± 0.8%
  DNA content (%) Sub-G0/G1: 25.8 ± 3.8 %
HL-60 cells [10]; [18]
  DNA content (%) G0/G1: 26.7 ± 4.6 %
  DNA content (%) G2/M: 15.3 ± 2.6%
  DNA content (%) S: 10.1 ± 1.4%
  DNA content (%) Sub-G0/G1: 26.2 ± 4.1 %
HL-60 cells [10]; [19]
  DNA content (%) G0/G1: 41.9 ± 8.6%
  DNA content (%) G2/M: 12.8 ± 2.8%
  DNA content (%) S: 8.0 ± 2.0 %
  DNA content (%) Sub-G0/G1: 27.3 ± 7.0 %
HL-60 cells [11]
  mitochondrial transmembrane potential: induced loss of the mitochondrial transmembrane potential
ROS in HL-60 cells
  ROS levels: caused increasing in the ROS levels
Calf thymus DNA (ctDNA)
  ethidium bromide fluorescence (displacement from ctDNA): did not reduce the ethidium bromide fluorescence
[12]; after 1 h of incubation
  stability in solution (31P{1H} NMR): significant dissociation of PIP-OH ligand from the metal complex
[12]; after 48 h
  stability in solution (31P{1H} NMR): most the PIP-OH was dissociated from the metal complex
HL-60 cells [13]; HL-60, May-Grunwald-Giemsa
  cell morphology: reduction in the cell volume, chromatin condensation and fragmentation of the nuclei
HL-60 cells [13]; HL-60, flow cytometry
  forward light scatter (FSC): decrease in FSC
  side scatter (SCC): transient increase in SCC
